Source: PubChem
Hep lipid drop = modulators of hepatic lipid droplet formation | AML12 mouse hepatocytes, oleate lipid droplets, BODIPY imaging | inhibition, % at 6.5 µM | 0.4% of 240,000 active | AID 1656;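 active = lipid droplet intensity inhibited by at least 50%, with more than 500 cells counted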
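Technique: fluorescence imaging, 20x objective, two fields per well / Assay system: AML12 hepatocytes (mouse) / Measure: % inhibition of lipid droplet signal / Doses: 6.5 µM single-point dosing / Incubation: overnight exposure / Reagent: 100 µM oleic acid challenge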
MrgX1 allo act = allosterically activates human MrgX1 receptor signaling; B-score at 10 µM; MrgX1-HEK293, Fluo-4 calcium flux, FDSS; hits give high values; AID 588675; 0.63% of 310,000 active; Q96LB2;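 active = plate-corrected calcium response at least 3 library SD above typical, normal starting fluorescence, not activating the receptor alone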;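 also: compound read alongside a low EC10 to EC30 dose of BAM8-22 agonist; peak minus trough fluorescence over baseline measured at the second addition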
Target sequence (Q96LB2 whole entry, looked up): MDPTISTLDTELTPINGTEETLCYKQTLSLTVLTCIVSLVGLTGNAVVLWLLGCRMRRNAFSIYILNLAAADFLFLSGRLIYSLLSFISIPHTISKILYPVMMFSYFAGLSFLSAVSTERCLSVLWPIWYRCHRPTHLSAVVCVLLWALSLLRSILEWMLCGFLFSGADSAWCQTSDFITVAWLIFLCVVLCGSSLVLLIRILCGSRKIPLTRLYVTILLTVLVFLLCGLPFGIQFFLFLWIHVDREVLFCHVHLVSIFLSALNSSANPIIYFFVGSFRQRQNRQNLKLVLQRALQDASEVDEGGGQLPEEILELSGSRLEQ
RGS4 block = inhibitors of human RGS4 | P49798 | HEK293 M3R/RGS4 inducible, Fluo-4 calcium flux; hits give high values; triggered by carbachol at its EC20 | B-score at 10 µM | 0.45% of 310,000 active;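 active = B-score, a plate-corrected calcium signal, over three deviations above library mean, with baseline fluorescence within five deviations of library mean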;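 also: RGS4 expression induced by doxycycline in cells with stable M3 receptor; B-score is computed from the integrated fluorescence ratio over baseline after carbachol; higher B-score means a larger calcium signal and so more RGS4 inhibition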
Target sequence (P49798 whole entry, looked up): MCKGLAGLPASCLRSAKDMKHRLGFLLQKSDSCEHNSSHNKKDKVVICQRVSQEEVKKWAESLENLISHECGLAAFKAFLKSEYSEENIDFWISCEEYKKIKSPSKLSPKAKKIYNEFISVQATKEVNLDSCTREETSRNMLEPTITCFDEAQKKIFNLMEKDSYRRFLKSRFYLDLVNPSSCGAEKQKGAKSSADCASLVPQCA
MrgX1 agonist = human MrgX1 receptor agonism, primary screen | 0.44% of 310,000 active | Q96LB2 | AID 588627 | MrgX1-HEK293 cells, Fluo-4 calcium fluorescence, agonist mode; hits give high values | B-score at 10 µM;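 active = calcium response B-score plate-corrected fluorescence ratio at least 3 library SD, with starting fluorescence B-score inside 5 SD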
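Assay system: MrgX1-expressing HEK293 cells / Amount: fifteen thousand cells per well / Doses: test compound in the initial addition of three / Timing: cells plated overnight, dye loaded 0.5 h 37 °C, 0.5 h room temperature / Technique: kinetic calcium dye fluorescence, Fluo-4 NW / Control set: positive and negative controls per plate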
RGS4 pot = potentiators or activators of RGS4. B-score at 10 µM. AID 463111. HEK293 M3R/inducible RGS4, carbachol calcium flux Fluo4; hits give low values. 0.92% of 310,000 active;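 active = B-score of the integrated calcium signal more than 4 SD below the library mean, with starting fluorescence not abnormally high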;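 also: negative B-score means reduced calcium response which marks RGS4 activation or potentiation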
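System: HEK293 FlpIn-TREx cells, stable M3R, doxycycline-inducible RGS4. Timing: overnight RGS4 induction, 30 min dye load 37 °C, 20 min compound RT. Also added: carbachol, ECmax concentration. Measured by: Fluo4 fluorescence kinetic imaging of calcium. Evaluation: integrated calcium ratio converted to B score.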
MrgX1 antag = antagonists of human MrgX1 receptor; B-score at 10 µM; 1.3% of 310,000 active; Q96LB2; MRGX1-HEK293 calcium flux, Fluo-4, BAM8-22 antagonism; hits give low values;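 active = calcium-response B-score plate-corrected more than 3 library SD below zero, starting fluorescence within 5 deviations, no agonist response on first addition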;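 also: peak minus trough fluorescence over baseline after final BAM8-22 challenge near maximal dose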
MrgX1 ant reconf = confirmation of human MrgX1 receptor antagonists; shares compounds with MrgX1 antag; MrgX1-HEK293, BAM8-22 calcium flux, Fluo-4; hits give low values; remaining BAM8-22 calcium response % of control (hits give low values), % at 10 µM; 19% of 2,300 active;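 active = remaining agonist calcium response no higher than 100% minus 3 SD of agonist-only control wells, with starting fluorescence near control levels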;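 also: agonist BAM8-22 given at a near maximal EC90 to ECmax level; peak minus minimum fluorescence divided by baseline after agonist addition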
HEK293 Ca flux = activity in parental HEK293 cells lacking MrgX1; shares compounds with MrgX1 antag; Fluo-4 calcium fluorescence, FDSS; fluorescence ratio F(max-min)/F0 at 10 µM; 2% of 4,000 active; AID 624111;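 active = duplicate-averaged calcium fluorescence ratio at least three times the standard deviation of buffer wells, a nonspecific response in parental cells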
HEK293 Ca counter = MrgX1 allosteric activator counter-screen hit in parental HEK293 cells | shares compounds with MrgX1 antag | 0.4% of 4,000 active | parental HEK293 calcium flux, Fluo-4 fluorescence ratio; hits give high values | fluorescence ratio F(max-min)/F0 at 10 µM;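 active = calcium fluorescence ratio, averaged over duplicates, at least 3 SD of the buffer-well ratio, meaning a nonspecific response in receptor-free cells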;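 also: untransfected parental HEK293 lacking MrgX1 used as counterscreen for MrgX1 allosteric activators; fluorescence change taken during the second addition on a kinetic imager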
HEK293 Ca cntr2 = MrgX1 activator counter-screen hit in parental HEK293 cells; 8.7% of 4,000 active; fluorescence ratio F(max-min)/F0 at 10 µM; Fluo-4 calcium fluorescence (FDSS); hits give high values; shares compounds with MrgX1 antag;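 active = calcium fluorescence ratio at least three times the spread of buffer wells, meaning a non-specific response in parental cells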
* hit, by the source's call; i = inactive; x = no result given. Most compounds without a hit are left out; they make up all but 3.8% or so of the library.

SMILES	Hep lipid drop	MrgX1 allo act	RGS4 block	MrgX1 agonist	RGS4 pot	MrgX1 antag	MrgX1 ant reconf	HEK293 Ca flux	HEK293 Ca counter	HEK293 Ca cntr2
CCOc1ccccc1NC(=O)c1cc(Cl)ccc1NC(=O)c1ccco1	-6	i	i	i	i	-5.2*	i	i	i	i
NC(=O)CC(NC(=O)Cc1cccc2ccccc12)c1ccc(N2CCN(c3ccccn3)CC2)c([N+](=O)[O-])c1 (stereo not drawn)	1	i	i	i	i	i	x	x	x	x
COc1cc(OC)c(/C=N/n2c(C)nnc2C)c(OC)c1	-10	i	i	i	i	-4.8*	i	i	i	i
CCOC(=O)c1ccccc1NC(=O)N[C@@H](C)C(=O)OC	2	i	i	i	i	-4.6*	i	i	i	i
COc1ccccc1-c1cc2nc(C)c(CCC(=O)NC(C)CCc3ccco3)c(C)n2n1 (stereo not drawn)	x	i	i	i	i	i	x	x	x	x
O=C(Nc1ccc(S(=O)(=O)Nc2ncccn2)cc1)c1ccc2ncsc2c1	-23	i	i	i	i	-5*	73%*	i	i	i
Cn1c(=O)c2c(SCC(=O)N3CCCC3)nc(-c3ccccc3)nc2n(C)c1=O	-1	i	i	i	i	-6*	i	i	i	i
NNC(=O)CCc1nc2ccccc2[nH]1	1	i	i	i	i	i	x	x	x	x
COc1ccc(C(=O)C2CCCN(Cc3nc4ccccc4nc3C)C2)cc1OC (stereo not drawn)	-28	i	i	i	i	i	x	x	x	x
CC1=CC(=O)C(C(C)C)=C/C1=N/OS(=O)(=O)c1ccccc1	21	i	i	i	-8.2*	-14*	i	i	i	i
COC(=O)c1[nH]c2ccc(C)cc2c1NS(=O)(=O)c1ccc(F)c(C)c1	x	i	i	i	i	-6.8*	i	i	i	i
O=C(CCSc1ccccc1)NCc1cccnc1	23	i	i	i	i	-5.5*	85%*	i	i	i
Cc1nonc1C1CCCN1C(=O)c1cc(COc2ccc(F)cc2Cl)on1 (stereo not drawn)	-16	i	i	i	i	-8.8*	i	i	i	i
Cc1ccc(S(=O)(=O)N2CCC(=O)N(C(COCc3ccccc3)Cc3ccccc3)CC2)cc1 (stereo not drawn)	-14	i	i	i	i	i	x	x	x	x
COc1ccc(NC(=O)CSc2nc(N)c(NC(=O)c3ccccc3F)c(=O)[nH]2)cc1	-1	i	i	i	i	i	x	x	x	x
COC(=O)c1sc(N2C(=O)C(=O)/C(=C(/O)c3ccc(C)cc3)C2c2ccco2)nc1C (stereo not drawn)	1	i	i	i	i	i	x	x	x	x
CC1(c2nnc(-c3ccc(F)cc3)o2)CC(c2ccccc2)=NO1 (stereo not drawn)	x	i	i	i	i	i	x	x	x	x
OCc1ccccc1CNCc1ccccc1	x	i	i	i	i	i	x	x	x	x
CCOC(=O)c1cnc2nc(C(F)(F)F)[nH]n2c1=O	2	i	i	i	i	-5.5*	i	i	i	i
COc1ccc(-c2nc3ccccc3c(=O)n2CCOc2ccc(C)cc2C)cc1	1	i	i	i	i	i	x	x	x	x
O=C(CCNS(=O)(=O)c1cccs1)N1CCc2ccccc2C1	x	i	i	i	i	i	x	x	x	x
O=S(c1ccc2ccccc2c1)c1cnns1 (stereo not drawn)	x	i	x	i	x	i	x	x	x	x
